Bioassay records from PubChem BioAssay.
A selection: hits, their analogues and other compounds. The true share with any hit is near 2.6%.
E-selectin induc – induces E-selectin expression in human endothelial cells; activation, % at 7.58 µM; AID 686992; HUVEC E-selectin immunofluorescence imaging; normalized: neutral wells 0, TNF-alpha wells 100; P16581; actives 0.37% (n = 260,000);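 active = mean E-selectin-positive cell signal at least 10% of the positive control, reached in at least 60% of replicates, without over 20% cell loss; inconclusive = no rule given, readout overlaps actives, possibly toxicity-flagged; inactive = the rest, including those meeting only one limit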
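System: HUVEC / Compound: single concentration / Signal: immunofluorescence imaging / Read-out: percent E-selectin-positive cells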
miR-122 sensor – blocks miR-122 activity in Huh7 sensor cells; Huh7 miR-122 Renilla luciferase sensor, 48 h; neutral wells = 0, positive control = 100; activation (reporter increase), % at 12.5 µM; actives 0.3% (n = 340,000); AID 602342;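 active = mean replicate activation score at least 90 and every replicate individually at or above 90; inconclusive = only one of the two criteria met; inactive = neither criterion met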;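 note: higher luciferase means less miR-122 activity so hits act as miR-122 inhibitors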
DENV2 CPE rescue – DENV2-induced cell death inhibition; actives 1.7% (n = 350,000); AID 651640; DENV2-infected cells, cytopathic effect rescue, plate reader; CPE inhibition, % at 9.99 µM; in the data active = CPE inhibition above about 20%, passing the limit was not always enough; inconclusive = no clear call, values can overlap the other calls; tested in BHK-21 cells
GSIS activator – GLuc luminescence reporter in INS-1E cells, primary screen for activators of glucose-dependent secretion of insulin. activation, % at 16.6 µM. actives 0.61% (n = 370,000). AID 743287. INS-1E GLuc reporter insulin secretion, 2-3 h;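 active = lowest replicate activation of at least 40%, so every replicate reaches that level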
CFTR F508del cor – correctors of CFTR F508del function in bronchial epithelial cells; CFBE cells, YFP halide quenching; stimulated with forskolin plus potentiator P3; % fluorescence drop versus neutral controls; activity (quench increase), % at 7.58 µM; actives 0.36% (n = 350,000);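 active = mean added fluorescence quench of at least 8% versus neutral control, with both replicates also reaching 8%; inconclusive = only one of the mean or replicate conditions met; inactive = mean below 8% and not both replicates reaching 8%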;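 note: cells transiently co-express mutant CFTR-F508del with the halide-sensitive YFP; corrector assay measuring rescue of mutant channel to the surface after 24 h compound exposure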
ERAP1 HTS inh – blocks human ERAP1 aminopeptidase activity; recombinant ERAP1, Leu-AMC fluorescence, 60 min; inhibition, % at 10.7 µM; actives 0.15% (n = 340,000); AID 652197;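 active = mean replicate inhibition of at least 30%, or all replicates individually reaching that 30% level; inactive = mean below 30% and not every replicate reaching it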
Target sequence (Q9NZ08 whole entry, looked up): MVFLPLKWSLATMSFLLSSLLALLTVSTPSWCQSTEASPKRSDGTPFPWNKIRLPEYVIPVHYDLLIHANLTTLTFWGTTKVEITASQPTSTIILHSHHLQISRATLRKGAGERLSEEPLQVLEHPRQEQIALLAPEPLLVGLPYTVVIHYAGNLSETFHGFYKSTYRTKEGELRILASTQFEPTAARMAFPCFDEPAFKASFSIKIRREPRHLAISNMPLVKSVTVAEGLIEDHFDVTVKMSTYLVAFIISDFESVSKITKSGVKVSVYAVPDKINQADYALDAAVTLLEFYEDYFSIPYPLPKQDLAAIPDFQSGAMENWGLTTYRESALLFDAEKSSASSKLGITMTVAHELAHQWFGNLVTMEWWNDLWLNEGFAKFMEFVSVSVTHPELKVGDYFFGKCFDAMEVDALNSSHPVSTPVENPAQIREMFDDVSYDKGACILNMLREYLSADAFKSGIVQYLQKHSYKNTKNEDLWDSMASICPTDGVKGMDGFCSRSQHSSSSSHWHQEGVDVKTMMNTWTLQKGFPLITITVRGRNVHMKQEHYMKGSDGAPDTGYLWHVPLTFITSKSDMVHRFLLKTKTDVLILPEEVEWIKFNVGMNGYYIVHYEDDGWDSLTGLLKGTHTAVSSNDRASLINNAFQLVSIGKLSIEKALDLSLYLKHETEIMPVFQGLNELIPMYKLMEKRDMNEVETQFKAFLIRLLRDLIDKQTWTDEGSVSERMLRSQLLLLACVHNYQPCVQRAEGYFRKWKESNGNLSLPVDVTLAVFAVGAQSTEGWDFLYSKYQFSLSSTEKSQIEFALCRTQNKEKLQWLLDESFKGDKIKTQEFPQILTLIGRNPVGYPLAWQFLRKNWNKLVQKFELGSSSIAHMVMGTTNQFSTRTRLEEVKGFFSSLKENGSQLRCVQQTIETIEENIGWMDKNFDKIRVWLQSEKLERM
A number is an active result; i = inactive; ? = inconclusive; nt = not tested or not shown; ! = repeats disagree.

SMILES | E-selectin induc | miR-122 sensor | DENV2 CPE rescue | GSIS activator | CFTR F508del cor | ERAP1 HTS inh
CCN(C(=O)N(CC)c1ccccc1)c1ccccc1 | nt | i | 20 | i | i | i
N#C[C@@H]1[C@@H](c2ccc(C#CC3CCCCC3)cc2)[C@H](CO)N1C(=O)Cc1ccccn1 | i | nt | 67 | i | i | i
COc1cccc(S(=O)(=O)Nc2ccc3c(c2)[C@H]2C[C@@H](CC(=O)NCc4ccc(Cl)cc4)O[C@H](CO)[C@H]2O3)c1 | i | i | i | i | i | i
CNC(=O)C[C@H]1CC[C@@H]2[C@@H](COc3ccc(NC(=O)Nc4cccc(Cl)c4)cc3C(=O)N2C)O1 | i | i | i | i | i | i
CCN(CC)c1ccc(/C=N/N2C(=O)c3ccccc3C2=O)c(O)c1 | nt | i | 42 | i | i | i
C[C@@H]1CCCCO[C@H](CN(C)Cc2ccncc2)[C@H](C)CN([C@@H](C)CO)C(=O)c2cc(NS(=O)(=O)c3ccccc3)ccc2O1 | nt | i | 33 | i | i | i
COCC(=O)Nc1ccc2c(c1)C(=O)N(C)C[C@H](OC)[C@@H](C)CN(CCC(F)(F)F)[C@@H](C)CO2 | i | i | i | i | i | i
COc1ccc2c3c([nH]c2c1)[C@H](CO)N(C(=O)Nc1ccc(F)cc1)CC31CN(Cc2cc(-c3ccccc3)on2)C1 | i | nt | 50 | i | i | i
CCCNC(=O)N1CC2(CN(Cc3ccc(F)cc3)C2)c2c([nH]c3cc(OC)ccc23)[C@H]1CO | i | nt | i | i | i | i
CCOC(=O)C1=C(C)NC2=C(C(=O)CC(c3cccs3)C2)C1c1cccs1 (stereo unspecified) | nt | 95 | nt | nt | nt | nt
CCCS(=O)(=O)N1CCCC(C(=O)NCCc2cccc(C)c2)C1 (stereo unspecified) | i | i | 27 | i | i | i
NC(=O)c1ccc(-n2nnnc2SCC(=O)c2ccc(O)c(O)c2)cc1 | i | 129 | i | i | i | i
O=c1c(O)c(-c2cccs2)oc2ccccc12 | nt | i | nt | nt | nt | nt
COc1ccc(CCNC(=O)CSc2cccc3cccnc23)cc1OC | nt | i | i | 40.5 | i | i
COc1cc2c(cc1OC)-c1cc(Nc3cccc(C)c3)nc(=O)n1CC2 | nt | i | i | i | i | i
O=C(O)c1cccc(N/N=C/c2sc(N3CCOCC3)nc2-c2ccccc2)c1 | nt | i | nt | 41.5 | nt | nt
CCN(Cc1ccccc1)S(=O)(=O)c1ccc(C(=O)Nc2nnc(C)o2)cc1 | i | i | i | 54 | i | i
COc1ccc2c3c([nH]c2c1)[C@H](CO)N(C(=O)Nc1c(C)noc1C)CC31CCN(CC2CCCCC2)CC1 | i | nt | ? | i | i | nt
COc1ccc(CN(C)C[C@@H]2Oc3ccc(NC(=O)CCN4CCOCC4)cc3C(=O)N([C@@H](C)CO)C[C@H]2C)cc1 | i | i | 20.5 | i | i | i
O=C(Nc1cccc(NC(=O)c2ccccc2Cl)c1)c1cccs1 | nt | i | i | i | i | i
CC(=O)N(C)C[C@@H]1Oc2cc(Br)ccc2S(=O)(=O)N([C@@H](C)CO)C[C@@H]1C | i | i | i | i | i | i
CCCCCCc1c(C)c2ccc(OCC(=O)N[C@@H](Cc3ccccc3)C(=O)O)cc2oc1=O | nt | i | ? | nt | i | 32
Cc1ccc(S(=O)(=O)N(C)C[C@@H]2OCCCC[C@@H](C)Oc3ccc(NS(=O)(=O)c4ccc(Cl)cc4)cc3C(=O)N([C@@H](C)CO)C[C@@H]2C)cc1 | i | i | i | i | 8.6 | i
O=C(C[C@H]1C[C@@H]2c3cc(NC(=O)Nc4ccccc4F)ccc3O[C@@H]2[C@@H](CO)O1)NCc1cc(F)ccc1F | i | i | i | i | i | i
O=C(CNc1ccccc1)N/N=C/c1ccc2c(c1)OCO2 | 30.9 | i | i | i | i | i
SMILES | E-selectin induc | miR-122 sensor | DENV2 CPE rescue | GSIS activator | CFTR F508del cor | ERAP1 HTS inh
Cc1cccc(NS(=O)(=O)c2ccc(S(=O)(=O)N3CCCC3)cc2)c1 | 206 | i | ? | i | i | i
O=C(N/N=C/c1cccs1)c1cccc(NC(=O)c2ccccc2Cl)c1 | i | nt | i | i | 9.5 | i
CCCc1cc(N2CCCC(C(=O)NCc3ccc4c(c3)OCO4)C2)n2ncnc2n1 (stereo unspecified) | nt | i | i | 54 | i | i
C[C@@H]1CN([C@@H](C)CO)C(=O)c2cc(NS(=O)(=O)c3cn(C)cn3)ccc2O[C@H]1CN(C)C(=O)NC1CCCCC1 | i | i | 45 | i | i | i
CO[C@H]1CN(C)C(=O)c2cc(NS(=O)(=O)c3ccccc3)ccc2OC[C@@H](C)N(C(=O)NC(C)C)C[C@H]1C | i | i | i | i | i | i
Cc1ccc(S(=O)(=O)NC23CC4CC(CC(C4)C2)C3)cc1 | i | 106.4 | i | i | i | i
O=C(NCC[C@H]1CC[C@H](NS(=O)(=O)c2ccc(F)cc2)[C@@H](CO)O1)c1ccccc1F | i | nt | i | i | i | i
COc1ccccc1-c1nnc2sc(-c3ccc(N(C)C)cc3)nn12 | nt | ? | 42 | i | nt | i
CC(C)NC(=O)N(C)C[C@@H]1Oc2cc(Br)ccc2S(=O)(=O)N([C@@H](C)CO)C[C@@H]1C | i | i | i | i | i | i
CSc1nnc2c3cc(C)ccc3n(Cc3ccccc3)c2n1 | nt | i | nt | 140 | nt | nt
CN1C(=O)c2cc(NC(=O)c3ccc(Cl)cc3)ccc2OC[C@H]2O[C@@H](CC(=O)O)CC[C@@H]21 | i | i | i | i | i | i
O=C(C[C@@H]1CC[C@H]2[C@@H](COC[C@H](O)CN2C(=O)c2ccncc2)O1)Nc1ccc(-c2ccccc2)cc1 | i | i | 28 | i | i | i
CN(C)C(=O)c1cccc(-c2ccc3c(c2)[C@H]2[C@H](CCN2C(=O)c2cccnc2)[C@@H](CO)N3)c1 | i | i | 31 | i | i | nt
C[C@@H]1CCCCO[C@@H](CN(C)C(=O)Cc2ccccc2)[C@H](C)CN([C@H](C)CO)C(=O)c2cc(NC(=O)NC3CCCCC3)ccc2O1 | i | i | i | i | i | nt
COc1ccc(NC(=O)N(C)C[C@@H]2Oc3ccc(NC(=O)Cc4ccccc4)cc3CC(=O)N([C@@H](C)CO)C[C@@H]2C)cc1 | i | i | i | i | i | i
Cn1ccnc1SCc1cc(=O)[nH]c2ccccc12 | nt | i | i | i | i | i
CO[C@@H](CN(C)S(=O)(=O)c1ccc(C)cc1)[C@@H](C)CN(Cc1ccccc1Cl)[C@H](C)CO | i | nt | i | i | i | i
CO[C@@H]1CN(C)C(=O)c2cc(NC(=O)NC3CCCC3)ccc2OC[C@@H](C)NC[C@@H]1C | nt | nt | nt | i | nt | nt
